# High-throughput results: PubChem BioAssay, several laboratories
# Most compounds without a hit are left out; they make up all but 2.2% or so of the library.
# Spn PMK inh: S. pneumoniae PMK inhibitors, primary screen, biochemical, mevalonate pathway, pilot trial included; phosphomevalonate kinase (Streptococcus pneumoniae D39); inhibition, % at 10 µM; 65,000 tested, 0.49% active; AID 539, 2006; purified PMK, PK/LDH-coupled NADH absorbance 340 nm;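 active = top-ranked compounds by inhibition in the single 10 µM screen, taking a fixed number of the strongest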;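 note: 0% = full reaction with DMSO carrier and 100% = background rate without enzyme reaction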
# Hsp90 inh: tumor Hsp90 inhibitors, primary screen, cell lysate, fluorescence polarization, NCI-N417 lysate | Heat shock protein HSP 90-alpha (Homo sapiens), P07900 | Cy3B-geldanamycin FP displacement | inhibition, % at 30 µM | 64,000 tested, 0.35% active | AID 429, 2006;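 active = inhibition above 50%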;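 note: 0% = tracer plus lysate wells and 100% = tracer alone without lysate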
# Spn DPM-DC inh: S. pneumoniae DPM-DC inhibitors, primary screen, biochemical, PK/LDH-coupled NADH fluorescence | diphosphomevalonate decarboxylase (Streptococcus pneumoniae D39) | purified DPM-DC | calls only at 10 µM | 65,000 tested, 0.49% active | AID 556, 2006;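 active = the 320 compounds with the highest percent inhibition in the single-dose primary screen, excluding strongly autofluorescent ones, cut at about 32% in these data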;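 note: kinetic rate of NADH fluorescence loss reporting ADP formed by the decarboxylase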
# Spn MK inh: S. pneumoniae MK inhibitors, primary screen, biochemical, PK/LDH-coupled NADH absorbance | purified MK, PK/LDH-coupled NADH absorbance 340 nm | inhibition, % at 10 µM | 65,000 tested, 0.48% active;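 active = ranked among the strongest by inhibition in the single 10 µM screen, a fixed top-ranked set picked for dose follow-up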
# S1P3 ag: human S1P3 receptor agonists, primary screen, cell-based, primary and confirmation, NFAT-BLA reporter. 60,000 tested, 0.1% active. activation, % at 4.5 µM. S1P3 NFAT-BLA reporter cells, agonism, FRET ratio; relative to 1 µM S1P, basal subtracted. Sphingosine 1-phosphate receptor 3 (Homo sapiens), Q99500. AID 373, 2006;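 active = activation above the screen-wide mean plus 3 SD, cut at about 4.5% in these data, passing the limit was not always enough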
# Target sequence (Q99500 whole entry, looked up): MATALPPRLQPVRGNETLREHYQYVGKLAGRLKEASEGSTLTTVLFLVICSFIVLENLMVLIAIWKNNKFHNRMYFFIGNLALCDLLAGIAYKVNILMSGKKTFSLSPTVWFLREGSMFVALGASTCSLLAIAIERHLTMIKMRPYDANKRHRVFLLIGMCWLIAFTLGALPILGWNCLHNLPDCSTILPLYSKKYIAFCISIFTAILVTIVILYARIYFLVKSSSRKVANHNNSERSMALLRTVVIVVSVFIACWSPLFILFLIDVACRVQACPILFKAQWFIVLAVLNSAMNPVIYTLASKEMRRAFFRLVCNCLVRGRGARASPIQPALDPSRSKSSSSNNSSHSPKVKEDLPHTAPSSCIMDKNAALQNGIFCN
#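 Material: Human S1P3 NFAT-BLA reporter CHO cells | Incubation: Overnight plating, 4 h compound 37 °C, 2 h substrate RT | Signal: FRET β-lactamase substrate fluorescence, excitation 405 nm, 460/535 nm emission ratio, background-subtracted | Compound: 4.5 µM final, single dose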
# S1P1 ag pot: S1P1 agonists and agonism potentiators, primary screen, cell-based, primary and confirmation screens, CRE-bla reporter; Sphingosine 1-phosphate receptor 1 (Homo sapiens), P21453; S1P1 CRE-bla cells, forskolin, beta-lactamase FRET, potentiator mode; S1P1 agonist co-added at EC20, 2 nM; 100% = saturating reference agonist, 0% = basal; activation, % at 9.5 µM; 56,000 tested, 0.57% active;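 active = activation above a cutoff set at the mean activation of all tested compounds plus 3 SD, cut at about 54% in these data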;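 note: forskolin at 4 µM as EC80 and the EC20 agonist is SEW2871; 100% = SEW2871 at its EC100 plus forskolin at EC80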
# Numbers without * were called inactive; i = inactive; · = no result given; + = active, no number.
SMILES,Spn PMK inh,Hsp90 inh,Spn DPM-DC inh,Spn MK inh,S1P3 ag,S1P1 ag pot
O=c1c2ccccc2sn1-c1ccc(S(=O)(=O)N2CCCC2)cc1,15,-1,+,100*,0,4
Cc1ccccc1Cn1cc(NC(=O)c2cc3nc(-c4ccco4)cc(C(F)(F)F)n3n2)cn1,14,-1,+,13,-1,-5
CCN(CC)S(=O)(=O)c1cccc(-c2nnc(SCC(=O)c3cc(C)n(C)c3C)o2)c1,12,-1,i,0,0,-4
CCOC(=O)C1=C(CSc2nc(C)ccc2C#N)OC(N)=C(C#N)C1c1cccc(OC)c1OC (stereo not drawn),14,-7,i,9,-1,-2
c1ccc(CSc2nnc(-c3ccncc3)o2)cc1,7,1,i,6,3,45
Cn1c(=O)c2sccc2n2c(CCCC(=O)NCc3ccc4c(c3)OCO4)nnc12,15,-3,i,1,·,·
CCN(CC)c1ccc(/C=N/n2c(=S)[nH]nc(C)c2=O)cc1,0,2,+,4,-1,1
Cc1nc2ccccc2n2c(O)c(CC(=O)O)cc12,42*,12,i,2,0,6
N#CCCCSc1nnnn1-c1cccc(Cl)c1,4,-2,i,1,0,12
COC(=O)c1sc(NC(=O)COc2ccccc2OC)nc1C,10,-5,i,8,-1,11
CN1CCC2=C(CCCC2CCc2ccc(Cl)c(Cl)c2)C1 (stereo not drawn),·,0,·,·,·,·
CCc1nn(CC(=O)O)c(=O)c2ccccc12,3,0,i,11,0,-17
CCOCCOCN(C#N)c1nc(OC)nc(N(C)C)n1,18,·,i,5,·,·
CCN(C1CCCCC1)S(=O)(=O)c1ccc(S(=O)(=O)NCc2ccncc2)cc1,7,0,i,0,-2,88*
CCCCCNC(CC(=O)Nc1ccc(OC)cc1)C(=O)O (stereo not drawn),14,-1,i,3,-1,0
CC(=O)OC1c2ccccc2C(=O)N1Cc1ccccc1Cl (stereo not drawn),2,-3,i,4,-2,20
Nc1nc(SCC(=O)NCCCO)nc2sc3c(c12)CCC3,9,-7,i,9,-1,·
Cc1nc(-c2c(-c3ccc(O)cc3O)noc2C(F)(F)F)cs1,0,74*,i,5,-4,8
CCOCCCNC(=O)C1CCN(S(=O)(=O)N2CCCCC2)CC1,20,2,i,0,0,1
CCOC(=O)c1c(C)n(C)c2ccc(O)c(CN3CCC(C)CC3)c12,7,-3,i,48*,0,-1
Cc1cc(C)n(-c2nc(NCC(C)O)c3c4c(sc3n2)CCCC4)n1 (stereo not drawn),7,-12,i,6,29*,-85
Cn1nc(CC(=O)Nc2ccc3c(c2)OCCO3)c2ccccc2c1=O,4,0,i,0,-1,92*
CS(=O)(=O)N1CCN(C(=O)CCC2CCCC2)CC1,33*,1,i,10,-1,-19
OC(c1cccc(OCc2ccccc2)c1)c1nnc(-c2ccccc2)o1 (stereo not drawn),15,0,i,0,0,111*
CCn1c(SCC(=O)Nc2ccc(Cl)cc2)nnc1C1CC1,58*,0,i,4,-1,14
Cc1cc(C)n2c(SCC(=O)N(C)C3CCS(=O)(=O)C3)nnc2n1 (stereo not drawn),25*,-4,i,0,0,-14
Cc1ccc2nc(NC(=O)Cn3cc4c(n3)CCCCC4)sc2c1,0,1,i,11,0,-13
COc1ccc(CCNC(=O)C2CCN(S(=O)(=O)N3CC(C)CC(C)C3)CC2)cc1OC (stereo not drawn),22,-2,i,0,-1,-20
